Values after ≈ are worked out from the molar mass of the structure shown.

The text below walks through data of ChEMBL document CHEMBL1138436, “Biological activity and chemistry of taxoids from the Japanese yew, Taxus cuspidata” (J Nat Prod, 2004).

Test system in one assay: not listed separately
The assay is described as follows: Reversal of multidrug resistance in human 2780AD cells assessed as increase in vincristine accumulation at 10 ug/ml relative to verapamil. The format is functional, A2780 ADR.
For `C=C1[C@@H](OC(=O)/C=C/c2ccccc2)CC[C@@]2(C)[C@@H](O)[C@H](OC(C)=O)C3=C(C)C(=O)C[C@@H]([C@@H](OC(C)=O)[C@H]12)C3(C)C`, the Activity amounted to 185%.
Regarding `C=C1[C@@H](OC(=O)/C=C/c2ccccc2)CC[C@@]2(C)[C@@H](OC(C)=O)[C@H](OC(C)=O)C3=C(C)C(=O)C[C@@H]([C@@H](O)[C@H]12)C3(C)C`, the Activity came to 191%.

Test system in the next assay: not listed separately
The assay is described as follows: Reversal of multidrug resistance in human 2780AD cells assessed as increase in vincristine accumulation at 1 ug/ml relative to verapamil. The format is functional, A2780 ADR.
With `C=C1[C@@H](OC(=O)/C=C/c2ccccc2)CC[C@@]2(C)[C@@H](OC(C)=O)[C@H](OC(C)=O)[C@@]34O[C@]3(C)C(=O)C[C@@H]([C@@H](OC(C)=O)[C@H]12)C4(C)C`, the Activity is 142%.
Still for that read-out and setting: the value for `C=C1[C@@H](OC(=O)/C=C/c2ccccc2)CC[C@@]2(C)[C@@H](OC(C)=O)[C@H](OC(C)=O)[C@@]34[C@H](C)C(=O)C[C@@](O)([C@@H](OC(C)=O)[C@@]132)C4(C)C` was 204%.

A further assay relates to P388. The experiment in a line: Antitumor activity against vincristine-resistant mouse P388 cells implanted in CDF1 mouse at 0.2 mg/kg assessed as median survival time relative to control. The format is functional. The essentials:
(§1)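 CDF1 mice were implanted i.p. with P388/VCR (vincristine-resistant) leukemia cells on day 0. Vincristine was given i.p. daily for 5 days, alone or together with a taxoid at 200 mg/kg. There were 5 mice per group. T/C (%) is the median survival time of treated mice divided by that of untreated control mice.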
On to `CC[C@]1(O)C[C@H]2CN(CCc3c([nH]c4ccccc34)[C@@](C(=O)OC)(c3cc4c(cc3OC)N(C=O)[C@H]3[C@@](O)(C(=O)OC)[C@H](OC(C)=O)[C@]5(CC)C=CCN6CC[C@]43[C@@H]65)C2)C1` [VINCRISTINE], for which the T/C is recorded as 110%.

In the next assay the test system is P388. The assay is described as follows: Antitumor activity against vincristine-resistant mouse P388 cells implanted in CDF1 mouse at 0.1 mg/kg assessed as median survival time relative to control. The format is functional. Put shortly: as §1
Consider `CC[C@]1(O)C[C@H]2CN(CCc3c([nH]c4ccccc34)[C@@](C(=O)OC)(c3cc4c(cc3OC)N(C=O)[C@H]3[C@@](O)(C(=O)OC)[C@H](OC(C)=O)[C@]5(CC)C=CCN6CC[C@]43[C@@H]65)C2)C1` [VINCRISTINE], for which the T/C turned out to be 92%.

For another assay, the system named is KB. The experiment in a line: Cytotoxicity against human KB cells. The format is functional, cell-based.
Regarding `C=C1[C@@H](OC(=O)/C=C/c2ccccc2)CC[C@@]2(C)[C@@H](O)[C@H](OC(C)=O)C3=C(C)C(=O)C[C@@H]([C@@H](OC(C)=O)[C@H]12)C3(C)C`, the IC50 was determined as 0.08 µg/mL (≈ 0.142 µM).
In turn, `CC(=O)O[C@H]1C(=O)[C@@]2(C)[C@H]([C@H](OC(=O)c3ccccc3)[C@]3(O)C[C@H](OC(=O)[C@H](O)[C@@H](NC(=O)c4ccccc4)c4ccccc4)C(C)=C1C3(C)C)[C@]1(OC(C)=O)CO[C@@H]1C[C@@H]2O` [PACLITAXEL] yielded an IC50 of 0.0015 µg/mL (≈ 0.00176 µM).
Still for that read-out and setting: as for `C=C1[C@@H](OC(=O)/C=C/c2ccccc2)C[C@H](OC(C)=O)[C@@]2(C)[C@@H](OC(C)=O)[C@H](OC(C)=O)[C@]3(O)[C@@]4(C)CO[C@]3(C)C(=O)C[C@H]4[C@@H](OC(C)=O)[C@H]12` [TAXAGIFINE], the figure is 0.08 µg/mL (≈ 0.115 µM); as for `CCCC(=O)N[C@@H](c1ccccc1)[C@@H](O)C(=O)O[C@H]1C[C@@]2(O)[C@@H](OC(=O)c3ccccc3)[C@@H]3[C@]4(OC(C)=O)CO[C@@H]4C[C@H](O)[C@@]3(C)C(=O)[C@H](OC(C)=O)C(=C1C)C2(C)C` [TAXCULTIN], 0.0015 µg/mL (≈ 0.00183 µM); as for `CCCCCC(=O)N[C@@H](c1ccccc1)[C@@H](O)C(=O)O[C@H]1C[C@@]2(O)[C@@H](OC(=O)c3ccccc3)[C@@H]3[C@]4(OC(C)=O)CO[C@@H]4C[C@H](O)[C@@]3(C)C(=O)[C@H](OC(C)=O)C(=C1C)C2(C)C` [TAXOL C], 0.0015 µg/mL (≈ 0.00177 µM).
Still for that read-out and setting: as for `C/C=C(\C)C(=O)O[C@@H]1C2=C(C)[C@@H](O)C[C@@](C(C)(C)O)([C@@H](OC(C)=O)[C@@H]3[C@]4(OC(C)=O)CO[C@@H]4C[C@H](OC(C)=O)[C@@]3(C)[C@H]1OC(C)=O)C2(C)C` [TAXUSPINE Q], the figure is 0.08 µg/mL (≈ 0.115 µM); as for `C=C1[C@@H](OC(=O)/C=C/c2ccccc2)C[C@H](OC(C)=O)[C@@]2(CO)[C@@H](OC(C)=O)[C@H](OC(C)=O)[C@]3(O)[C@@]4(C)CO[C@]3(C)C(=O)C[C@H]4[C@@H](OC(C)=O)[C@H]12` [TAXUSPINE S], 0.08 µg/mL (≈ 0.112 µM); as for `C=C1[C@@H](OC(=O)/C=C/c2ccccc2)C[C@H](OC(C)=O)[C@@]2(COC(C)=O)[C@@H](OC(C)=O)[C@H](O)[C@]3(O)[C@@]4(C)CO[C@]3(C)C(=O)C[C@H]4[C@@H](OC(C)=O)[C@H]12` [TAXUSPINE T], 0.08 µg/mL (≈ 0.112 µM).
Consider `CC(=O)O[C@H]1C[C@H]2[C@@H](OC(C)=O)/C=C3\C[C@](C)(C(=O)[C@H](O)C(=C1C)C2(C)C)[C@@H](OC(C)=O)C[C@@H]3O` [TAXUSPINE W], for which the midpoint of inhibition, the IC50, lay at 0.08 µg/mL (≈ 0.162 µM).
